A selection: hits, their analogues and other compounds. The true share with any hit is near 4.5%.
OX1R antag-1: human HCRTR1 antagonism; inhibition, % at 5 µM; 330,000 tested, 0.43% active; AID 434989; CHO/OX1R cells, Fluo-8 calcium fluorescence, orexin A; O43613;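 active means inhibition above its plate's threshold, mean inhibition of all tested compounds on the plate plus 3 SD, cut at about 37% in these data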;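 further: 0% = orexin A challenge wells and 100% = SB-334867-A antagonist wells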
TAAR1 antagonist: human TAAR1 antagonism | CHO RD-HGA16 TAAR1, Fluo-8 calcium fluorescence, antagonist | inhibition, % at 3 µM | Q96RJ0 | 360,000 tested, 1.5% active;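 active means inhibition above a per-plate cutoff, the mean inhibition of test compounds on that plate plus 3 SD, cut at about 49% in these data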;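 further: 0% = DMSO plus EC80 beta-PEA response and 100% = DMSO alone without agonist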
Target sequence (Q96RJ0 whole entry, looked up): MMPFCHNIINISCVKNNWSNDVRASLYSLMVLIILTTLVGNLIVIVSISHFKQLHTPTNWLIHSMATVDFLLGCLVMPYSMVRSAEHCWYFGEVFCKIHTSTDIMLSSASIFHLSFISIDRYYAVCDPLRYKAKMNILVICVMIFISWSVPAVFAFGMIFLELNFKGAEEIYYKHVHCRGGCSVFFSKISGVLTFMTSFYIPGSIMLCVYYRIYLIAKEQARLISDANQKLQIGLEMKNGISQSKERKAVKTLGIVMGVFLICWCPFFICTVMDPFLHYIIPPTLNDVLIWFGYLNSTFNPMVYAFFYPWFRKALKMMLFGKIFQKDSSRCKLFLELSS
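test system = CHO RD-HGA16 cells bearing hTAAR1 | replication = singlicate | controls = DMSO-only wells and EC80 β-PEA-stimulated wells | reagent = EC80 β-phenethylamine stimulus | read-out basis = percent inhibition of PEA-evoked calcium signal, max/basal emission ratio | schedule = seeding 17-24 h prior, 75-min 37 °C, 30-min RT dye loading | signal = kinetic Fluo-8 calcium fluorescence measurement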
GPR7 antag: human neuropeptides B/W receptor 1 antagonism; P48145; GPR7-expressing cells, fluorescence antagonist assay; inhibition, % at 4.4 µM; 290,000 tested, 1.1% active; in the data active means inhibition above about 16%, passing the limit was not always enough;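 further: cells stimulated with the agonist NPW; 0% = agonist with vehicle and 100% = vehicle without agonist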
Target sequence (P48145 whole entry, looked up): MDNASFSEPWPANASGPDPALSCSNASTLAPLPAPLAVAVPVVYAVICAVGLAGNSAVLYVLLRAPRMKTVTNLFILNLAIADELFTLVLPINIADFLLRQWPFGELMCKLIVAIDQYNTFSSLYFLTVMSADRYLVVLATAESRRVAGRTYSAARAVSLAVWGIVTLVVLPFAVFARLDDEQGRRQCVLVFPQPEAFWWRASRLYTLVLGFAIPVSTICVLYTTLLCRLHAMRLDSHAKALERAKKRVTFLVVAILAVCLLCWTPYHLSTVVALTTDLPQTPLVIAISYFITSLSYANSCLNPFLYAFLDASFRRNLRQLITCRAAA
TAAR1 ag: human TAAR1 agonism. Q96RJ0. CHO RD-HGA16 TAAR1, Fluo-8 calcium fluorescence; vehicle wells 0%, saturating PEA agonist 100%. activation, % at 3 µM. 360,000 tested, 0.99% active;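 active means activation above the mean activation of all test compounds in the run plus 3 SD, cut at about 38% in these data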
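Repeats: no replicates (n 1) | Material: CHO-derived RD-HGA16 cells with stable Gα16 and human TAAR1 | Technique: Kinetic Fluo-8 calcium fluorescence | Schedule: 17-24 h seeding, 75 min 37 °C dye, 30 min RT | Evaluation: % activation from peak over basal fluorescence ratio, DMSO-to-PEA scaled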
OX1R antag-2: antagonists of human orexin 1 receptor (OX1R) | O43613 | OX1R-expressing cells, FRET antagonist read-out | inhibition, % at 6.6 µM | 330,000 tested, 1.8% active; in the data active means inhibition mostly above about 38%, no sharp cut-off; inactive means mostly below about 40%;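 further: 0% = agonist challenge alone and 100% = reference antagonist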
CHO parental Ca: counter-screen: ATP calcium response change in parental CHO cells. inhibition, % at 5.6 µM. parental CHO-K1, ATP-induced calcium, Fluo-8 fluorescence. 330,000 tested, 0.63% active;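 active means inhibition above that plate's mean sample inhibition plus 3 SD, cut at about 26% in these data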;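 further: 0% = ATP-challenged DMSO wells and 100% = DMSO wells without ATP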
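Material: parental CHO cells / Compound: single nominal dose of 5.6 µM per compound / Signal: Fluo-8 fluorescence / Replicates: singlicate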
Starred values were filed as active, the others as inactive; . = not tested or not shown.

SMILES	OX1R antag-1	TAAR1 antagonist	GPR7 antag	TAAR1 ag	OX1R antag-2	CHO parental Ca
CCOC(=O)Nc1sc2c(c1C(=O)OCC)CCC2	-8	-29	-9	18	9	-4
CCCNc1nc2nc3ccccn3c(=O)c2cc1C(=O)NCCN1CCOCC1	-7	-2	-8	0	52*	-5
O=C(NCc1ccco1)C1CCCN1C(=O)Nc1ccc(Br)cc1 (stereo unspecified)	.	-2	6	4	.	.
Nc1nnc(Sc2ncccc2[N+](=O)[O-])s1	-14	-29	-1	7	39*	-10
CN(C)c1ccc(-c2nn3c(-c4cccnc4)nnc3s2)cc1	4	.	.	.	20	-15
O=C(Nc1ccccc1C(=O)N1CCN(c2ccccc2)CC1)c1ccco1	13	10	0	3	51*	-20
COc1ccc(COc2cc(-c3cccc(OC)c3)nc3ccc(NC(=O)c4ccccc4)cc23)cc1	-19	53*	8	8	28	-5
Cc1ccc(NC(=O)C2CC(=O)Nc3nc4ccccc4n32)c(C)c1 (stereo unspecified)	-2	-14	-10	1	8	-12
COc1ccc(CN2C(=O)CN(S(C)(=O)=O)CC2(C)C(=O)NCc2ccccc2)cc1OC (stereo unspecified)	.	4	.	2	.	.
O=C(CN1CCN(S(=O)(=O)c2ccc(Br)cc2)CC1)N/N=C/c1ccccc1C(=O)O	-21	-21	-7	0	6	-19
Cc1ccccc1C(=O)Oc1cccc(Nc2ncnc3ccccc23)c1	55*	53*	12	15	81*	61*
CCOC(=O)C1=NN(C(=O)c2ccccc2)C(O)(c2ccc(C)cc2)C1 (stereo unspecified)	-28	-14	-5	38*	17	-17
CC(=O)Nc1cccc(NC(=O)CSc2nnc3ccc(-c4ccncc4)nn23)c1	-12	-30	.	2	67*	1
Cc1ccccc1NC1=C/C(=N\S(=O)(=O)c2ccc(C(=O)O)cc2)c2ccccc2C1=O	-15	9	-14	3	59*	2
c1csc(-c2nc(-c3ccc(-c4ccon4)s3)no2)c1	28	-1	-8	0	40*	-9
CC(C)CC1Nc2ncnc(N3CCN(c4ccccc4)CC3)c2N(Cc2ccccc2)C1=O (stereo unspecified)	-43	-29	.	0	13	-30
CCc1ccc(OC(=O)c2cccnc2)cc1	-22	4	10	4	6	-2
COCCNC(=O)c1ccc2c3n(nc2c1)-c1ccc(C)cc1CO3	-13	4	.	0	64*	-20
CC(=O)c1ccccc1NS(C)(=O)=O	2	-3	-4	1	5	5
O=C(Cn1cnc2cc([N+](=O)[O-])ccc2c1=O)NC1CCS(=O)(=O)C1 (stereo unspecified)	-18	11	-8	7	63*	-1
CN1CCN(c2ccc(NC(=O)c3ccc(Oc4ccccc4)cc3)cc2)CC1	-10	5	-3	38*	12	-3
CCOC(=O)C1CCCN(c2cc(C)nc3cc(-c4ccc(Cl)cc4)nn23)C1 (stereo unspecified)	-34	-8	-2	3	30	-15
COc1cc(/C=N/NC(=O)c2ccncc2)ccc1O	-2	-22	-3	9	21	-4
CC1CCN(S(=O)(=O)c2ccc(C(=O)NCc3ccc4c(c3)OCO4)cc2)CC1	-22	58*	7	17	-2	-4
COC(=O)Cc1nnn2c1[C@H](C)[C@@H](OC)c1cccc(Cl)c1-2	.	5	.	0	.	.
SMILES	OX1R antag-1	TAAR1 antagonist	GPR7 antag	TAAR1 ag	OX1R antag-2	CHO parental Ca
O=C(COc1cccc2cccnc12)N/N=C1\SCC(=O)N1Cc1ccccc1	-20	14	-6	4	20	-15
COc1ccccc1CN1CC(C(=O)NCCc2ccccc2Cl)CCC1=O (stereo unspecified)	-10	-16	6	2	1	-9
COc1cc(-c2ccc3oc(-c4ccsc4)cc(=O)c3c2)cc(OC)c1OC	9	50*	.	9	67*	-20
Clc1ccccc1OCCNc1nc(NCC2CC2)nc2ccsc12	.	49*	.	9	.	.
Cc1ccc(CN2CCN(/N=C/C(Br)=C\c3ccccc3)CC2)cc1	-17	-8	-3	7	38	-10
COc1cc(C)nc(N2CCCC(C(=O)Nc3cccc(Cl)c3Cl)C2)n1 (stereo unspecified)	-28	-4	16*	4	28	-20
NS(=O)(=O)c1cccc(NS(=O)(=O)c2ccc(/C=C/C(=O)OCC(=O)c3ccc(Br)cc3)cc2)c1	21	12	-5	4	4	25*
Cc1ccc2[nH]c3c(N4CCCCCC4)ncnc3c2c1	.	.	4	.	.	.
COc1ccc(NS(=O)(=O)c2cc(NC(=O)Cc3cccs3)ccc2C)cc1	-12	-3	15	1	28	-8
CC(C)(C)[C@@H]1CCC(=O)N(CC[C@H](Sc2ccccc2)c2ccccc2)CC1	-33	42	-4	13	0	-4
COc1cccc(NC(=O)CN(C)C(=O)C(Sc2ccccc2)c2ccccc2)c1 (stereo unspecified)	.	22	.	4	.	.
Cc1ccc([C@H]2C(C(=O)O)=CC[C@@H](c3ccc(C)cc3)N2S(=O)(=O)c2ccccc2C)cc1	0	-1	.	0	45*	-19
CCCCOc1ccc(/C=C/C(=O)OCC(=O)NC(=O)NCC(C)C)cc1OCC	0	-14	-5	0	10	-10
CCOC(=O)c1ccc(S(=O)(=O)N2CCC(C(=O)OCC)CC2)cc1	-12	1	10	2	17	-2
CN(C)S(=O)(=O)Oc1ccc(C(=O)Nc2cccc(C(F)(F)F)c2)cc1	1	41	1	6	51*	53*
CC(C)Oc1cccc(C(=O)Nc2ccc(Br)cc2F)c1	-24	2	2	0	12	-6
C/C(=N\NC(=O)c1ccc([N+](=O)[O-])cc1)c1cc2ccccc2oc1=O	-2	-3	-16	1	68*	0
O=C(NCC1COc2ccccc2O1)c1ccc(Cl)c(S(=O)(=O)N2CCCC2)c1 (stereo unspecified)	31	8	.	18	34*	-14
CC(=O)NC(c1ccccc1)c1nc(-c2cc3ccccc3o2)cs1 (stereo unspecified)	.	4	.	2	.	.
Cn1c(=O)c2cc(NC(=S)NC3CCCCC3)ccc2n1-c1ccccc1	.	-10	.	9	.	.
COc1ccccc1NC(=O)Nc1nnc(-c2ccco2)s1	17	.	1	.	32*	-6

Source: PubChem BioAssay (The Scripps Research Institute Molecular Screening Center)
